Laboratory results: ChEMBL document CHEMBL1126613, “Centrally acting serotonergic agents. Synthesis and structure-activity relationships of C-1- or C-3-substituted derivatives of 8-hydroxy-2-(di-n-propylamino)tetralin” (J Med Chem, 1993)
Values joined by “and” are separate entries in the source; they are usually repeats but may differ in a detail not shown here. Identical values can stand only once.

Legend:
Mus musculus [1] = assay: Tested in vivo for the effective dose administered orally in mouse hypothermia assay; format: functional; settings: po
Method in brief: (§1)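 Charles River CF-1 mice (18-22 g, 4 per dose), housed individually 20 min before testing. Rectal temperature taken before dosing and 20 min after (sc 0.1 mL; oral 0.2 mL by gavage needle). A drop of ≥2 °F counted as positive. Doses started at 30 mg/kg and fell by half-log until 0/4 responded.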

Mus musculus [2] = assay: In vivo effective dose administered subcutaneously in mouse hypothermia assay.; format: functional; settings: sc; method in brief: as §1
Mus musculus [3] = assay: Behavioral time in mouse face to face assay at 36 umol/kg administered subcutaneously; format: functional
Method in brief: (§2)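 Male CF-1 mice (Charles River, 19-29 g), 8 pairs per dose, dosed sc, ip or orally in 0.25% methylcellulose or 0.1% citric acid; 30 min absorption housed with familiar partner. Pairs from different home cages placed in small litter-floored cage; face-to-face interaction duration scored visually for 3 min. Wilcoxon rank sum (two-tailed) vs daily control, p < 0.05.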

Mus musculus [4] = assay: Behavioral time in mouse face to face assay at 0.4 umol/kg administered subcutaneously; format: functional; method in brief: as §2
Mus musculus [5] = assay: Behavioral time in mouse face to face assay at 3.6 umol/kg administered subcutaneously; format: functional; method in brief: as §2
Mus musculus [6] = assay: Behavioral time in mouse face to face assay at 0 umol/kg administered subcutaneously; format: functional; method in brief: as §2
Rattus norvegicus [7] = assay: Effect on the synthesis rate of dopamine (DOPA) accumulation at the dose of 3.6 umol/kg in the rat ventral limbic brain region; format: functional, Limbic system
Method in brief: (§3)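 Male Sprague-Dawley rats dosed sc with drug or vehicle at time zero. NSD 1015 (100 mg/kg ip) given 15 min later to block aromatic decarboxylase. Brain DOPA and 5-HTP measured by electrochemical detection with peak integration. Expressed as percent change from NSD 1015 plus saline controls. Control and test groups N = 6 each, compared by unpaired t test.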

Rattus norvegicus [8] = assay: Effect on the synthesis rate of 5 HTP accumulation at the dose of 3.6 umol/kg in the rat ventral limbic brain region; format: functional, Limbic system; method in brief: as §3
Felis catus [9] = species: Felis catus; assay: Maximum decrease observed; format: functional; parameters: unit not given here
Felis catus [10] = assay: Maximum decrease on arterial blood pressure at 1 mg/kg; format: functional
Method in brief: (§4)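 Adult cats (2.5-4.0 kg) anesthetized with ketamine 11 mg/kg im, then chloralose 80 mg/kg iv. Femoral artery cannulated for blood pressure, femoral vein for drug. Ventilated, paralyzed with gallamine 4 mg/kg iv, rectal temperature held at 37-38 °C. Cumulative iv doses given at 20-min intervals. Maximum decrease reported following a 1 mg/kg iv dose.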

Felis catus [11] = assay: Dose on arterial blood pressure (BP) in anesthetized cat; format: functional; method in brief: as §4
Felis catus [12] = species: Felis catus; assay: Dose at which the SND has been reduced to 50% of the pretreatment value; format: functional
Method in brief: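 Adult cats (2.5-4.0 kg), ketamine 11 mg/kg im then chloralose 80 mg/kg iv, ventilated, gallamine-paralyzed, rectal temperature 37-38 °C. Sympathetic nerve discharge quantified by cumulative integration. Cumulative iv doses were given at 20-min intervals. Value is the dose reducing discharge to 50% of pretreatment.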

Mus musculus [13] = assay: Behavioral time in mouse face to face assay at 34 umol/kg administered subcutaneously; format: functional; method in brief: as §2
Mus musculus [14] = assay: Behavioral time in mouse face to face assay at 0.3 umol/kg administered subcutaneously; format: functional; method in brief: as §2
Mus musculus [15] = assay: Behavioral time in mouse isolation-induced aggression assay at 34 umol/kg administered intraperitoneally; format: functional
Method in brief: (§5)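 Male CF-1 mice. Residents were isolated singly for at least 1 month; group-housed intruders were kept 4-6/cage. Mice weighed 28-30 g at first test. Residents got drug ip or orally in 0.25% methylcellulose or 0.1% citric acid 30 min before an untreated intruder was introduced. Latency to fighting was recorded, capped at 600 s. Dosing was blind, 6/group (vehicle n = 12), Wilcoxon rank sum.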

Mus musculus [16] = assay: Behavioral time in mouse face to face assay at 3.4 umol/kg administered subcutaneously; format: functional; method in brief: as §2
Mus musculus [17] = assay: Behavioral time in mouse isolation-induced aggression assay at 10 umol/kg administered intraperitoneally; format: functional; method in brief: as §5
Mus musculus [18] = assay: Behavioral time in mouse isolation-induced aggression assay at 3.4 umol/kg administered intraperitoneally; format: functional; method in brief: as §5
Mus musculus [19] = assay: Tested in vivo for the maximum temperature decrease in mouse hypothermia assay.; format: functional
Method in brief: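 CF-1 mice (18-22 g, 4 per dose), dosed sc or orally. Rectal temperature measured before dosing and 20 min after. The mean maximum temperature drop (°F) at 20 min after any dose is recorded as an efficacy index.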

Rattus norvegicus [20] = assay: Effect on the synthesis rate of dopamine (DOPA) accumulation at the dose of 3.4 umol/kg in the rat ventral limbic brain region; format: functional, Limbic system; method in brief: as §3
Rattus norvegicus [21] = assay: Effect on the synthesis rate of 5 HTP accumulation at the dose of 3.4 umol/kg in the rat ventral limbic brain region; format: functional, Limbic system; method in brief: as §3
Rattus norvegicus [22] = assay: Effect on the synthesis rate of dopamine (DOPA) accumulation at the dose of 100 umol/kg in the rat ventral limbic brain region; format: functional, Limbic system; method in brief: as §3
Rattus norvegicus [23] = assay: Effect on the synthesis rate of dopamine (DOPA) accumulation at the dose of 10 uM/kg in the rat ventral limbic brain region; format: functional, Limbic system; method in brief: as §3
Rattus norvegicus [24] = assay: Effect on the synthesis rate of 5 HTP accumulation at the dose of 10 umol/kg in the rat ventral limbic brain region; format: functional, Limbic system; method in brief: as §3
Rattus norvegicus [25] = assay: Effect on the synthesis rate of 5 HTP accumulation at the dose of 100 umol/kg in the rat ventral limbic brain region; format: functional, Limbic system; method in brief: as §3

Row | SMILES | ED50 (Mus musculus [1]) [µmol/kg] | ED50 (Mus musculus [2]) [µmol/kg] | Max decrease (Felis catus [9]) | Max decrease (Felis catus [10]) | BP (Felis catus [11]) [%] | ED50 (Felis catus [12]) [µmol/kg] | TMP.decrease (Mus musculus [19]) | other results
1 | C=CCN[C@@H]1CCc2cccc(O)c2[C@@H]1CC=C | > 107 | 1.1 | – | – | – | – | – | Time (Mus musculus [3]): 2.6 s; Time (Mus musculus [4]): 0.8 s; Time (Mus musculus [5]): 0.5 s; Time (Mus musculus [6]): 0.8 s; Change (Rattus norvegicus [7]): 38%; Change (Rattus norvegicus [8]): -48%
2 | C=CC[C@H]1c2c(cccc2OC)CC[C@H]1NCC1CC1 | 134 | 18 | 10 | 58 | 65 | 0.27 | – | –
3 | C=CCN[C@@H]1CCc2cccc(OC)c2[C@@H]1CO | > 106 | 1.4 | 5 | 48 | 82 | 0.09 | – | –
4 | C=CCN[C@@H]1CCc2cccc(OC)c2[C@@H]1CC=C | 44 | 7.9 | 18 | 58 | 70 | 0.54 | 9.8 degrees F and 6.6 degrees F | Time (Mus musculus [13]): 4.3 s; Time (Mus musculus [14]): 0.9 s; Time (Mus musculus [15]): 290 s; Time (Mus musculus [16]): 1.4 s; Time (Mus musculus [17]): 130 s; Time (Mus musculus [18]): 45 s; Time (Mus musculus [6]): 1.1 s; Change (Rattus norvegicus [20]): -21%; Change (Rattus norvegicus [21]): -60%
5 | C=CC[C@H]1c2c(cccc2OC)CC[C@H]1NCCC | 78 | 3.4 | 10 | 57 | 85 | 0.27 | 7.6 degrees F and 6 degrees F | Change (Rattus norvegicus [20]): 2.2%; Change (Rattus norvegicus [21]): -50%
6 | CCC[C@H]1c2c(O)cccc2CC[C@H]1N(CCC)CCC | > 92 | 9.5 | – | – | – | – | 6.9 degrees F | –
7 | CCCN[C@@H]1CCc2cccc(OC)c2[C@@H]1CCC | > 101 | 14 | – | – | – | – | 6.5 degrees F | –
8 | C=CC[C@H]1c2cccc(OC)c2CC[C@H]1NCCC | – | – | – | – | – | – | – | Change (Rattus norvegicus [22]): -24%; Change (Rattus norvegicus [23]): 35%; Change (Rattus norvegicus [24]): 17%; Change (Rattus norvegicus [25]): -36%
9 | C=CC[C@H]1c2c(cccc2OC)CC[C@H]1N(CCC)CCC | – | > 89 | – | – | – | – | – | –
